Broadly, the pIC50 is −log10 of the IC50, conventionally taken in molar units. As a reminder, the half-life is the time in which the quantity being followed falls by half. A higher half-life goes with slow loss. As a reminder, the bioavailability is dose-corrected exposure relative to a reference, in per cent.

The structures appear in SMILES notation. pIC50: −log10 of the molar value. Active and inactive are the calls of the source. No cut-off for these calls is given here.

Consider 21 compounds from ChEMBL document CHEMBL1255521, “Identification and optimization of substituted 5-aminopyrazoles as potent and selective adenosine A1 receptor antagonists” (Bioorg Med Chem Lett, 2010).

In data set [1] the target is T1, Adenosine receptor A1 (Homo sapiens, UniProt P30542).
T1 sequence (P30542 whole entry): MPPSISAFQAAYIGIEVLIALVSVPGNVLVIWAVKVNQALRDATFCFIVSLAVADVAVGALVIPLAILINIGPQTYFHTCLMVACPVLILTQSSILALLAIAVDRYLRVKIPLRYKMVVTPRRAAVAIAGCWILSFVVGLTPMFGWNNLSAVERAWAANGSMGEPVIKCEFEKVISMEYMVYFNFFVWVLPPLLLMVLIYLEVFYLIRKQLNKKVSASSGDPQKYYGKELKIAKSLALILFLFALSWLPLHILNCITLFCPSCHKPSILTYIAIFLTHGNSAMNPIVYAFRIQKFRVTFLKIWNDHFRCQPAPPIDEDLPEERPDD
The data set is described as follows: Antagonist activity at adenosine A1 receptor by cAMP assay. It counts as functional. Summed up: (§1)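 cAMP functional assay run in antagonist mode at each receptor subtype, with IC50 values reported as means of three experiments.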
Background: Cyclic AMP is a second messenger, typically raised through Gs and lowered through Gi signalling.

For data set [2], the target named is T2, Adenosine receptor A2b (Homo sapiens, UniProt P29275).
T2 sequence (P29275 whole entry): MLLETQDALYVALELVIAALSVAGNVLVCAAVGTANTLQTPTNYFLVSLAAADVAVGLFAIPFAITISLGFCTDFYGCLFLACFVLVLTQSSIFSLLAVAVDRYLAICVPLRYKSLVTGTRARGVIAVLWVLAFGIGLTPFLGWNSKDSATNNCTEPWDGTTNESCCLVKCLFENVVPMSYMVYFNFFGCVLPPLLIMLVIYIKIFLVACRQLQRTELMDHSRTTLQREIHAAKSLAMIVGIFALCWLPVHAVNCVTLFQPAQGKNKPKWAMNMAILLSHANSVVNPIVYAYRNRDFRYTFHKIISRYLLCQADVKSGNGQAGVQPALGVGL
The data set is described as follows: Antagonist activity at adenosine A2B receptor by cAMP assay. It counts as functional. An outline of the steps:
as §1

The target of data set [3] is Adenosine receptor A2a (Homo sapiens, UniProt P29274). The data set is described as follows: Antagonist activity at adenosine A2A receptor by cAMP assay. It counts as functional. An outline of the steps: as §1
Data set [4] can be described thus: Half life in Wistar rat at 1 mg/kg, iv and 3 mg/kg, po. It counts as ADME, organism-based. To be noted: in vivo. An outline of the steps: (§2)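 Pharmacokinetics in Wistar rats, with intravenous dosing at 1 mg/kg in a vehicle of 1% DMSO and 99% plasma.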
A short description of data set [5]: Blood clearance in Wistar rat at 1 mg/kg, iv and 3 mg/kg, po. It counts as ADME, organism-based. To be noted: whole blood. Summed up: as §2
The nature of data set [6]: Oral bioavailability in Wistar rat at 3 mg/kg. It counts as ADME, organism-based. To be noted: in vivo.
For data set [7], the target named is T3, Adenosine receptor A3 (Homo sapiens, UniProt P0DMS8).
T3 sequence (P0DMS8 whole entry): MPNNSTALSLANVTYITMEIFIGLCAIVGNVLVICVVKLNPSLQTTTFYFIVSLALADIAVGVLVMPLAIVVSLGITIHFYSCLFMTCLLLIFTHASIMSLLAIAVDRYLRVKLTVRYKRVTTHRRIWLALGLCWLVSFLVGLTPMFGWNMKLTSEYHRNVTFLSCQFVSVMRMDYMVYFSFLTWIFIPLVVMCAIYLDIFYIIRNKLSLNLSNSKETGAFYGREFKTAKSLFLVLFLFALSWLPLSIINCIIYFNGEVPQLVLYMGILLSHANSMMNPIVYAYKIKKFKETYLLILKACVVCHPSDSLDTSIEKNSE
The data set is described as follows: Antagonist activity at adenosine A3 receptor by cAMP assay. It counts as functional. An outline of the steps: as §1

Data set [8] concerns Rattus norvegicus. The data set is described as follows: Natriuretic activity in Wistar rat assessed as increase in natriuresis at 0.1 mg/kg, iv administered after 7 days of acclimatization. Format: functional, organism-based. Also noted: dose 0.1 mg/kg. Summed up: (§3)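 Wistar rats received compound intravenously in 1 ml/kg vehicle (40% PEG400, 60% Tris buffer), 6–8 animals per dose group, at doses between 0.1 and 3.0 mg/kg. Urine was collected at the cage bottom into collecting tubes, usually over 4 h. Volume was measured, and sodium and potassium were read by flame photometer.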

The nature of data set [9]: Selectivity ratio of IC50 for adenosine A2B receptor to IC50 for adenosine A1 receptor.
Data set [10] concerns Mus musculus. The data set is described as follows: Anticonvulsant activity in mouse assessed as inhibition of maximal electroshock-induced convulsion at 30 mg/kg, iv by MES test. Format: functional, organism-based. The arrangement: dose 30 mg/kg. A general note: In the maximal electroshock model the usual endpoint is tonic extension of the hind limbs.
Data set [11] concerns Mus musculus. The data set is described as follows: Anticonvulsant activity in mouse assessed as inhibition of pentylenetetrazole-induced convulsion at 30 mg/kg, iv. Format: functional, organism-based. The arrangement: dose 30 mg/kg.
In data set [12] the test system is Rattus norvegicus. The data set is described as follows: Diuretic activity in Wistar rat assessed as urine volume at 0.3 mg/kg, iv administered after 7 days of acclimatization. Format: functional, organism-based. Also noted: dose 0.3 mg/kg. Summed up: as §3

Adenosine receptor A2a, sequence (P29274 whole entry): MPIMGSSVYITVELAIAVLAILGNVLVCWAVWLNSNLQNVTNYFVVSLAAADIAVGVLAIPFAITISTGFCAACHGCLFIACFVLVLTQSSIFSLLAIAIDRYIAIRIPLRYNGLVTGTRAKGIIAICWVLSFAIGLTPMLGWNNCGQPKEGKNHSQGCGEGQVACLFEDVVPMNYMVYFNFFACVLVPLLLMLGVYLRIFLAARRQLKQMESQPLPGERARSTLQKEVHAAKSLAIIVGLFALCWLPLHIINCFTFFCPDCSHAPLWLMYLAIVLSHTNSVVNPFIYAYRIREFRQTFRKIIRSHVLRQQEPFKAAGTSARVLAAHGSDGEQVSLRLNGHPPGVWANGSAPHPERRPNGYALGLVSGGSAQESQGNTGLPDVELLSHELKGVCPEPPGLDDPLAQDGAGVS

The compound `COc1ccc(Nc2c(-c3ccc(C)c(C)c3)c(C)nn2-c2ccccc2C)c(C(=O)O)c1` showed a pIC50 in data set [1] of 6.25.

Consider `Cc1ccccc1-n1nc(C(F)(F)F)c(-c2ccc3nccnc3c2)c1Nc1ccccc1C(=O)O`, for which the pIC50 was 4.72 in [2], 8.05 in [1] and less than 4.30 in data set [3].

In the case of `COc1ccc(Nc2c(-c3ccc(F)c(F)c3)c(C)nn2-c2ccccc2C)c(C(=O)O)c1`, in [1], the pIC50 was 6.53.

As to `COc1ccc(Nc2c(-c3ccc4c(c3)OCO4)c(C)nn2-c2ccccc2C)c(C(=O)O)c1`, the pIC50 in data set [1] is 6.64. This pIC50 and that of the compound before are within 0.2 log units of each other.

On to `Cc1ccccc1-n1ncc(-c2ccc3nccnc3c2)c1Nc1ccccc1C(=O)O`, for which the negative logarithm of the IC50 (pIC50) is less than 4.30 in data set [2], 6.56 in data set [1] and less than 4.30 in [3].

Take `Cc1ccccc1-n1nc(C)c(-c2ccc3nccnc3c2)c1Nc1ccc(Cl)cc1C(=O)O`: the pIC50 is less than 4.30 in [2], 7.80 in data set [1] and less than 4.30 in [3].

Compound `COc1ccc(Nc2c(-c3ccc4c(c3)OCCO4)c(C)nn2-c2ccccc2C)c(C(=O)O)c1` showed a pIC50 in data set [1] of 7.57.

`CCc1nn(-c2ccccc2C)c(Nc2ccccc2C(=O)O)c1-c1ccc2nccnc2c1`: the values for the negative-log IC50 (pIC50) in data set [2], in data set [1] and in data set [3] were less than 4.30, 7.89 and less than 4.30, respectively.

As for `COc1ccc(Nc2c(-c3ccc4nccnc4c3)c(C)nn2-c2ccccc2Cl)c(C(=O)O)c1`, the negative logarithm of the IC50 (pIC50) in data set [2] is less than 4.30; in data set [1] it was 8.14; in [3], less than 4.30.

Regarding `COc1ccc(Nc2c(-c3ccc(F)cc3)c(C)nn2-c2ccccc2C)c(C(=O)O)c1`, the negative-log IC50 (pIC50) in data set [1] was 8.86.

As for `COc1ccc(Nc2c(-c3ccc(C)cc3)c(C)nn2-c2ccccc2C)c(C(=O)O)c1`, in data set [1], the pIC50 was 8.50. Against the preceding compound, the pIC50 is 0.36 log units lower.

For `CCc1ccccc1-n1nc(C)c(-c2ccc3nccnc3c2)c1Nc1ccc(OC)cc1C(=O)O`, the pIC50 in data set [2] is less than 4.30; in [1], 8.19; in [3] it was less than 4.30.

In turn, `COc1ccc(Nc2c(-c3ccc(OC)c(OC)c3)c(C)nn2-c2ccccc2C)c(C(=O)O)c1` gave a pIC50 in [1] of 6.63.

As for `COc1ccc(Nc2c(-c3ccc4nccnc4c3)c(C)nn2C2CCCCC2)c(C(=O)O)c1`, the negative-log IC50 (pIC50) in data set [2] was less than 4.30; in data set [1], 6.36; in data set [3], less than 4.30.

On to `Cc1ccccc1-n1nc(C)c(-c2ccc3nccnc3c2)c1Nc1ccccc1C(=O)O`, for which the pIC50 in [2] is less than 4.30; in [1], 8.10; in [3] it was less than 4.30.

With `COc1ccc(Nc2c(-c3ccc4nccnc4c3)c(C)nn2-c2ccccc2)c(C(=O)O)c1`, the negative-log IC50 (pIC50) in data set [2] is 5.96; in [1] it was 8.55; in [3], 5.26.

As to `COc1ccc(Nc2c(-c3ccc(C(C)=O)cc3)c(C)nn2-c2ccccc2C)c(C(=O)O)c1`, in data set [4], the half-life is 1.5 h. For the same compound, in [5], the clearance is 66.7 mL/min/kg. This compound gave a pIC50 in [1] of 7.40. This compound also came in with a bioavailability in [6] of 20%.

`Cc1ccc(Nc2c(-c3ccc4nccnc4c3)c(C)nn2-c2ccccc2C)c(C(=O)O)c1`: the pIC50 in data set [2] is less than 4.30; in data set [1], 8.29; in data set [3], less than 4.30.

`COc1ccc(Nc2c(-c3ccc4nccnc4c3)c(C)nn2-c2ccccc2C)c(C(=O)O)c1`: the pIC50 in data set [2] was less than 4.30; in data set [1], 8.49; in data set [3], less than 4.30; in data set [7] it was 4.89. Further, the half-life in [4] was 0.4 h. This compound had a clearance in data set [5] of 43.7 mL/min/kg. Also, the bioavailability in [6] worked out at 20%.

For `Cc1ccccc1-n1nc(C)c(-c2cc(F)c3nccnc3c2)c1Nc1ccccc1C(=O)O`, the result in data set [8] and in [12] was Active. The Ratio IC50 in [9] is more than 83000. For the same compound, the pIC50 in data set [2] is less than 4.30; in data set [3], less than 4.30; in data set [7] it was less than 5.00. The half-life in data set [4] was 1.8 h. This compound gave a clearance in data set [5] of 9.5 mL/min/kg. Besides, the result in data set [10] and in data set [11] was inactive. For the same compound, the bioavailability in data set [6] stood at 97%.

In [1], `COc1ccc(-c2c(C)nn(-c3ccccc3C)c2Nc2ccc(OC)cc2C(=O)O)cc1` had a pIC50 of 6.51.
